In ChEMBL document CHEMBL1148130, “Derrisin, a new rotenoid from Derris malaccensis plain and anti-Helicobacter pylori activity of its related constituents” (2002):
≈ marks a conversion by molar mass, not a printed value. Calls of active or inactive are those of the source. No cut-off for these calls is given here.

What was measured:
Bacteroides fragilis = experiment: Antibacterial activity against Bacteroides fragilis ATCC 25285 at 625 ug/mL after 24 hrs by conventional well agar method; type: functional, organism-based
Bacillus subtilis = experiment: Antibacterial activity against Bacillus subtilis ATCC 6633 at 625 ug/mL after 24 hrs by conventional well agar method; type: functional, organism-based
Escherichia coli = experiment: Antibacterial activity against Escherichia coli ATCC 10536 at 625 ug/mL after 24 hrs by conventional well agar method; type: functional, organism-based
Helicobacter pylori = experiment: Antibacterial activity against Helicobacter pylori 31A after 48 hrs by serial doubling dilution method; type: functional
How it was run: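 H. pylori strain 31 A (stomach ulcer isolate) in brain-heart infusion broth with 10% fetal bovine serum, grown in test tubes under 10% CO2, 5% O2 and 85% N2 at 37 °C. Serial doubling dilutions made in 10% aqueous DMSO and added as 10% of the medium, with 5% culture inoculum. Incubated 37 °C for 48 h. MIC taken as the lowest concentration with no visible growth.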

Micrococcus luteus = experiment: Antibacterial activity against Micrococcus luteus ATCC 9341 at 625 ug/mL after 24 hrs by conventional well agar method; type: functional, organism-based
Pseudomonas aeruginosa = experiment: Antibacterial activity against Pseudomonas aeruginosa ATCC 9027 at 625 ug/mL after 24 hrs by conventional well agar method; type: functional, organism-based
Candida albicans = experiment: Antifungal activity against Candida albicans ATCC 10231 at 625 ug/mL after 24 hrs by conventional well agar method; type: functional, organism-based

| Compound | Activity (Bacteroides fragilis) | Activity (Bacillus subtilis) | Activity (Escherichia coli) | MIC (Helicobacter pylori) [µg/mL] | Activity (Micrococcus luteus) | Activity (Pseudomonas aeruginosa) | Activity (Candida albicans) |
| --- | --- | --- | --- | --- | --- | --- | --- |
| COc1cc2c(cc1OC)Oc1c(oc3c4c(ccc3c1=O)OC(C)(C)C=C4)CO2 | inactive | inactive | inactive | 4 (≈ 9.79 µM) | inactive | inactive | inactive |
| COc1cc2c(cc1OC)[C@]1(O)C(=O)c3ccc4c(c3O[C@@H]1CO2)[C@H](O)[C@@H](O)C(C)(C)O4 | inactive | inactive | inactive | > 88 | inactive | inactive | inactive |
| CC[C@H]1OC(=O)[C@H](C)[C@@H](O[C@H]2C[C@@](C)(OC)[C@@H](O)[C@H](C)O2)[C@H](C)[C@@H](O[C@@H]2O[C@H](C)C[C@H](N(C)C)[C@H]2O)[C@](C)(OC)C[C@@H](C)C(=O)[C@H](C)[C@@H](O)[C@]1(C)O [CLARITHROMYCIN] | inactive | inactive | inactive | 0.05 (≈ 0.0668 µM) | inactive | inactive | inactive |
| COc1cc2c(cc1OC)[C@@H]1C(=O)c3ccc4c(c3O[C@@H]1CO2)C=CC(C)(C)O4 [DEGUELIN] | inactive | inactive | inactive | 0.6 (≈ 1.52 µM) | inactive | inactive | inactive |
| COc1cc2c(cc1OC)-c1c(oc3c4c(ccc3c1=O)OC(C)(C)C=C4)CO2 [DEHYDRODEGUELIN] | inactive | inactive | inactive | 4 (≈ 10.2 µM) | inactive | inactive | inactive |
| C=C(C)[C@H]1Cc2c(ccc3c(=O)c4c(oc23)COc2cc(OC)c(OC)cc2-4)O1 [DEHYDROROTENONE] | inactive | inactive | inactive | 9.8 (≈ 25 µM) | inactive | inactive | inactive |
| COc1cc2c(cc1OC)[C@@H]1C(=O)c3ccc4c(c3O[C@@H]1CO2)[C@H](O)[C@@H](O)C(C)(C)O4 [DERRISIN] | inactive | inactive | inactive | 85 (≈ 198 µM) | inactive | inactive | inactive |
| COc1cc2c(cc1OC)[C@@H]1C(=O)c3ccc4occc4c3O[C@@H]1CO2 [ELLIPTONE] | inactive | inactive | inactive | 3 (≈ 8.51 µM) | inactive | inactive | inactive |
| C=C(C)[C@H]1Cc2c(ccc3c2O[C@@H]2COc4cc(OC)c(OC)cc4[C@]2(O)C3=O)O1 [ROTENOLONE] | inactive | inactive | inactive | 1.3 (≈ 3.17 µM) | inactive | inactive | inactive |
| C=C(C)[C@H]1Cc2c(ccc3c2O[C@@H]2COc4cc(OC)c(OC)cc4[C@@H]2C3=O)O1 [ROTENONE] | inactive | inactive | inactive | 1.3 (≈ 3.3 µM) | inactive | inactive | inactive |
| COc1cc2c(cc1OC)[C@]1(O)C(=O)c3ccc4c(c3O[C@@H]1CO2)C=CC(C)(C)O4 [TEPHROSIN] | inactive | inactive | inactive | 0.3 (≈ 0.731 µM) | inactive | inactive | inactive |
| COc1cc2c(cc1OC)[C@@H]1C(=O)c3c(O)cc4c(c3O[C@@H]1CO2)C=CC(C)(C)O4 [TOXICAROL] | inactive | inactive | inactive | 0.3 (≈ 0.731 µM) | inactive | inactive | inactive |
